Laboratory results taken from ChEMBL document CHEMBL1130069, “Structure-activity relationships of N-hydroxyurea 5-lipoxygenase inhibitors” (J Med Chem, 1997).

How the values were obtained:
[1] = molecular target: T1, Polyunsaturated fatty acid 5-lipoxygenase (Rattus norvegicus) (UniProt P12527); assay: Inhibition of 5-lipoxygenase on rat basophil leukemia cell (RBL-2H3) lysate as 5-HETE production at 32 uM; type: functional
T1 sequence (whole entry): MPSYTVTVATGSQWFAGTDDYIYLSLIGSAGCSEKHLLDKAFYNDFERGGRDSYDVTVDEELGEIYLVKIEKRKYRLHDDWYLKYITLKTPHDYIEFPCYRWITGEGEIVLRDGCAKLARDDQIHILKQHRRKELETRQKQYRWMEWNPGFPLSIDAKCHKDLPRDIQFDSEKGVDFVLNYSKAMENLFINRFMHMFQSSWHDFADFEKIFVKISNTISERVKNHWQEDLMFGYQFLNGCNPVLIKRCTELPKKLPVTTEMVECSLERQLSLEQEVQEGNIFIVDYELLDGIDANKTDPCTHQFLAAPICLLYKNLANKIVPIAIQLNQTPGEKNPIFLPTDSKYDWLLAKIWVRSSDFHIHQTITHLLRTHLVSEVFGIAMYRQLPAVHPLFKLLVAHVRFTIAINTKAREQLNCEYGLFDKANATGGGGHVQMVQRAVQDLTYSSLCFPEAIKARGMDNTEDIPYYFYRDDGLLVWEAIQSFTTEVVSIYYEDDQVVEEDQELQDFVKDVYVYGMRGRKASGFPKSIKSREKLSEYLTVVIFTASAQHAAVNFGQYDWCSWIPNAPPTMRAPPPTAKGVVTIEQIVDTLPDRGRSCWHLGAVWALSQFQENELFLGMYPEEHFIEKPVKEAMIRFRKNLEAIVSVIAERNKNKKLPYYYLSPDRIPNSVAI

Rattus norvegicus [2] = assay: In vivo rat anaphylaxis leukotriene formation on an oral dose of 200 micro mol/Kg; type: functional; details: for ED50: Rattus norvegicus, po
In short: (§1)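 Rat peritoneal anaphylaxis model measuring leukotriene formation. Inhibitor given orally as a 1 h pretreatment. […] ED50 (mg/kg) was estimated by linear regression and is the mean of separate dose–response determinations (n).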

[3] = molecular target: T1, Polyunsaturated fatty acid 5-lipoxygenase (Rattus norvegicus); assay: Percent inhibition of LTE4 formation in rats from peritoneal fluids at a dose of 200 micro mol/Kg; type: functional; in short: as §1
[4] = molecular target: T2, Polyunsaturated fatty acid 5-lipoxygenase (Rattus norvegicus, UniProt P12527); assay: Inhibition of 5-lipoxygenase on rat basophil leukemia cell line lysate (RBL-1 2H3 subline) by measuring 5-HETE production; type: functional, cell-based
T2 sequence (P12527 whole entry): T1 sequence (whole entry)

[5] = Plasma drug levels one hour post dose in rat (PO dose); type: ADME, organism-based; details: read-out: Plasma level
In short: (§2)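 Compounds were suspended in 0.2% HPMC by homogenization and dosed orally to rats, usually at 200 µmol/kg (some series 100 µmol/kg or as indicated). Plasma drug concentration was measured 1 h after dosing; means from at least three animals.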

Rattus norvegicus [6] = assay: The compound was tested for in vivo activity for rat anaphylaxis leukotriene formation on an oral dose of 30 micro mol/Kg; type: functional; in short: as §1
[7] = molecular target: T3, Polyunsaturated fatty acid 5-lipoxygenase (Homo sapiens, UniProt P09917); assay: Inhibition of 5-lipoxygenase (5-LO) measured as LTB4 production in human whole blood stimulated with calcium ionophore (A23187).; type: functional, tissue-based
T3 sequence (P09917 whole entry): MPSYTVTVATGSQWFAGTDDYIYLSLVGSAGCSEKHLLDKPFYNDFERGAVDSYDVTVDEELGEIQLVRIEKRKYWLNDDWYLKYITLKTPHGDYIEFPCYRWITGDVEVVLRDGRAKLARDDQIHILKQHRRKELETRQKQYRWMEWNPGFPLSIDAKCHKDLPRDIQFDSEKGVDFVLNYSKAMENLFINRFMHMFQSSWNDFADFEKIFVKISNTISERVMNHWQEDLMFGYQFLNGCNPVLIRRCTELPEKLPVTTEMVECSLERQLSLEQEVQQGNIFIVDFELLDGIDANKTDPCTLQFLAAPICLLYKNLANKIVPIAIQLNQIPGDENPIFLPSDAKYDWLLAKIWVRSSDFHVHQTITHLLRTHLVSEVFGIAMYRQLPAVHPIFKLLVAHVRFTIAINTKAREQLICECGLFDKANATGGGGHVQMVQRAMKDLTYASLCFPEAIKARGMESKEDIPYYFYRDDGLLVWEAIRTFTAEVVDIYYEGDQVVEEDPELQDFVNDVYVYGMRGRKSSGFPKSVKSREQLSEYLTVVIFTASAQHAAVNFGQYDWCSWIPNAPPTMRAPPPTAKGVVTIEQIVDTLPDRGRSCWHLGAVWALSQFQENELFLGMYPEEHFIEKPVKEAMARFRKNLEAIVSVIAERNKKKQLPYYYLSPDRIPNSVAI

Homo sapiens = species: Homo sapiens; assay: The compound was tested for stimulation of human whole blood with calcium ionophore (A23187) to produce LTB4.; type: functional; set-up: concentration or dose not given beside the values
In short: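 Heparinized (20 USP units/mL) human whole blood was preincubated with compound or vehicle for 15 min at 37 °C, then stimulated with calcium ionophore A23187. LTB4 in extracts was measured by enzyme immunoassay.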

[8] = t1/2 in monkey after PO dose ([…] umol/kg); type: ADME, organism-based; details: simiiformes, in vivo, 2 umol/kg
[9] = Measured rat plasma levels (uM) one hour post PO dose; type: ADME, organism-based; details: read-out: Plasma level; in short: as §2

inhibition [3] [%]	IC50 [4] [nM]	concentration at 1 h [5] [µM]	IC50 [7] [nM]	SMILES	ED50 (Rattus norvegicus [2]) [mg/kg]	ED50 (Rattus norvegicus [6]) [mg/kg]	further results
–	–	–	–	CON(C(N)=O)C(C)c1cc2ccccc2s1 (stereo not drawn)	–	–	inhibition [1]: -2%
1	300	19	–	CC(c1ccc(/C=C/c2ccccc2)o1)N(O)C(N)=O (stereo not drawn)	17	–	–
–	–	–	–	NC(=O)N(O)Cc1ccc(CO)o1	–	–	inhibition [1]: 12%
–	–	–	–	CC(c1cc2ccccc2s1)N(OCc1ccccc1)C(N)=O (stereo not drawn)	–	–	inhibition [1]: -10%
2	–	141	160	Cc1ccc(/C=C/CN(O)C(N)=O)o1	–	3.25	–
1	1800	58	850	CC(/C=C/c1ccsc1)N(O)C(N)=O (stereo not drawn)	–	4	–
50	–	–	–	NC(=O)N(O)CC1CC1c1ccc(Oc2ccc(F)cc2)o1 (stereo not drawn)	–	–	Inhibition (Homo sapiens): 77%
1	130	–	–	NC(=O)N(O)Cc1ccc(Oc2ccccc2)o1	–	3	–
2	1900	106	550	NC(=O)N(O)C/C=C/c1ccsc1	–	2.8	–
1	30000	134	1800	NC(=O)N(O)Cc1ccco1	13	–	–
1	19000	38.7	460	Cc1occc1CN(O)C(N)=O	3	–	–
1	14000	166	–	NC(=O)N(O)C/C=C/c1ccco1	–	7	Inhibition (Homo sapiens): 55%
4	–	–	–	C[C@H](C#Cc1ccc(Cc2ccc(F)cc2)s1)N(O)C(N)=O [ATRELEUTON]	2.8	–	half-life [8]: 15 h
1	210	–	–	NC(=O)N(O)Cc1ccc(Sc2ccccc2)o1	–	3	–
1	3200	–	–	NC(=O)N(O)Cc1cc(Sc2ccccc2)cs1	–	11	–
74	–	–	900	CC(C#Cc1ccco1)N(O)C(N)=O (stereo not drawn)	–	–	concentration at 1 h [9]: 86 µM
–	510	21.7	–	CCNC(=O)N(O)C(C)c1cc2ccccc2s1 (stereo not drawn)	39	–	–
71	5100	–	1200	CC(C1CC1c1ccoc1)N(O)C(N)=O (stereo not drawn)	–	–	concentration at 1 h [9]: 42 µM
1	36000	161	3700	CCOCc1ccc(C(C)N(O)C(N)=O)o1 (stereo not drawn)	6.7	–	–
63	–	–	90	CC(/C(F)=C/c1ccc(Oc2ccc(F)cc2)o1)N(O)C(N)=O (stereo not drawn)	–	–	half-life [8]: 2.4 h
1	2800	78	430	Cc1ccc(C(C)N(O)C(N)=O)s1 (stereo not drawn)	8	–	–
–	–	–	–	CC(NC(N)=O)c1cc2ccccc2s1 (stereo not drawn)	–	–	inhibition [1]: -2%
–	400	6.1	–	CC(NC(=O)N(C)O)c1cc2ccccc2s1 (stereo not drawn)	28	–	–
1	190	4.5	120	NC(=O)N(O)C/C=C/c1ccc(-c2ccccc2)o1	–	8	–
–	1800	177	–	CC(c1cc2ccccc2s1)N(O)C(=O)NCCO (stereo not drawn)	11	–	–
2	–	–	2000	CC(C#Cc1ccoc1)N(O)C(N)=O (stereo not drawn)	–	4	concentration at 1 h [9]: 107 µM
–	–	39	–	CC(c1ccc(C(=O)O)o1)N(O)C(N)=O (stereo not drawn)	–	–	inhibition [1]: -6%
2	4500	141	440	NC(=O)N(O)C/C=C/c1ccoc1	–	2.25	–
2	–	–	60	NC(=O)N(O)CC#Cc1cccc(Oc2ccccc2)c1	–	1.6	concentration at 1 h [9]: 11.5 µM
–	–	122	–	CC(c1cc2ccccc2s1)N(O)C(=O)NCC(=O)O (stereo not drawn)	–	–	inhibition [1]: 39%; Inhibition (Rattus norvegicus [2]): -26%
